The results in this text go back to ChEMBL document CHEMBL4387708, “Enhancement of Benzothiazoles as Pteridine Reductase-1 Inhibitors for the Treatment of Trypanosomatidic Infections” (J Med Chem, 2019).

The IC50 is the concentration that inhibits the measured activity by half. Broadly, the GI50 is the concentration at which growth is held to half of that of the control.

The subject of one series is Trypanosoma cruzi. The series is described as follows: Growth inhibition of trypomastigote form of Trypanosoma cruzi Y infected in human U2OS cells at 50 uM measured after 72 hrs by DRAQ5 DNA dye based confocal microscopic analysis relative to control. The series is classed as organism-based. The note with it: trypanosoma cruzi, 50 µM.
`Nc1nc2ccc(C(=O)NCc3ccc(C(=O)NCc4ccccc4)cc3)cc2s1`: the “growth inhibition (GI)” value was “Non-Toxic”.

Take `Nc1nc2ccc(OC(F)(F)F)cc2s1` [RILUZOLE]: the “growth inhibition (GI)” value is reported as “Non-Toxic”.

The test system of a further series is Leishmania infantum. Put plainly: Growth inhibition of luciferase expressing Leishmania infantum axenic amastigotes infected in human THP1 cells at 10 uM measured after 72 hrs by steady-glo luminescence assay relative to control. Format: organism-based. The conditions noted are these: leishmania infantum, 72 h, 10 µM.
On to `Nc1nc2ccc(C(=O)NCc3ccc(C(=O)NCc4ccccc4)cc3)cc2s1`, for which the “growth inhibition (GI)” value was “Non-Toxic”.

Turning to `Nc1nc2ccc(OC(F)(F)F)cc2s1` [RILUZOLE], the “growth inhibition (GI)” value is given as “Non-Toxic”.

The next series has as its target T1, Pteridine reductase 1 (Leishmania major, UniProt Q01782).
T1 sequence (Q01782 whole entry): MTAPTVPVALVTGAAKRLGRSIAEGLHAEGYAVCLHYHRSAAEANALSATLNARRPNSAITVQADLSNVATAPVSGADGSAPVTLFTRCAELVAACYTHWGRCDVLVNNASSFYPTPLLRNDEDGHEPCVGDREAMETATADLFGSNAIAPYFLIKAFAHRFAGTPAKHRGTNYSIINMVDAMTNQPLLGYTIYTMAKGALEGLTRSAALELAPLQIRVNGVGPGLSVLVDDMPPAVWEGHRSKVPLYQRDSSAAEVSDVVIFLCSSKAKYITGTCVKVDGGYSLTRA
Put plainly: Inhibition of Leishmania major pteridine reductase 1 using di-hydrobiopterine as substrate in presence of NADPH. The conditions noted are these: read-out: IC50. Summed up:
(§1)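 Photometric PTR1 assay with NADPH and dihydrobiopterin substrate. H₄B formation is coupled non-enzymatically to cytochrome c reduction, read as signal increase at 550 nm.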
With `CCc1nc(N)nc(N)c1-c1ccc(Cl)cc1` [PYRIMETHAMINE], the IC50 turned out to be 13.6 µM.

Turning to `Nc1nc2ccc(C(=O)NCc3ccc(C(=O)NCc4ccccc4)cc3)cc2s1`, the IC50 was 18.9 µM.

As to `Nc1nc2ccc(OC(F)(F)F)cc2s1` [RILUZOLE], the IC50 was found to be 94.1 µM.

Biological target in another series: not listed separately
The series is described as follows: Inhibition of N-terminal His-tagged Trypanosoma brucei pteridine reductase 1 using di-hydrobiopterine as substrate measured at 1 min interval for 50 mins in presence of NADPH.
Details: not given
A digest of the protocol: as §1
`CCc1nc(N)nc(N)c1-c1ccc(Cl)cc1` [PYRIMETHAMINE]: the IC50 stood at 0.09 µM.

Regarding `Nc1nc2ccc(C(=O)NCc3ccc(C(=O)NCc4ccccc4)cc3)cc2s1`, the concentration for half-maximal inhibition (IC50) came out at 6.85 µM.

As for `Nc1nc2ccc(OC(F)(F)F)cc2s1` [RILUZOLE], the IC50 came to 15.1 µM.

The subject of a further series is Trypanosoma brucei. Put plainly: Inhibition of N-terminal His-tagged Trypanosoma brucei pteridine reductase 1 at 50 uM using di-hydrobiopterine as substrate measured at 1 min interval for 50 mins in presence of NADPH relative to control.
Details: not given
A digest of the protocol:
as §1
With `Nc1nc2ccc(C(=O)NCc3ccc(C(=O)NCc4ccccc4)cc3)cc2s1`, the inhibition is > 60%.

Consider `Nc1nc2ccc(OC(F)(F)F)cc2s1` [RILUZOLE], for which the inhibition was > 60%.

In the next series the target is T2, Pteridine reductase 1 (Leishmania major) (UniProt Q01782).
T2 sequence (whole entry): T1 sequence (Q01782 whole entry)
Put plainly: Inhibition of Leishmania major pteridine reductase 1 at 50 uM using di-hydrobiopterine as substrate in presence of NADPH relative to control.
Details: not given
A digest of the protocol: as §1
As for `Nc1nc2ccc(C(=O)NCc3ccc(C(=O)NCc4ccccc4)cc3)cc2s1`, the inhibition was > 60%.

Take `Nc1nc2ccc(OC(F)(F)F)cc2s1` [RILUZOLE]: the inhibition was > 60%.

Another series relates to Trypanosoma brucei. Put plainly: Growth inhibition of Trypanosoma brucei bloodstream forms at 10 uM measured after 72 hrs by resazurin-based fluorescence assay relative to control. The series is classed as organism-based. The conditions noted are these: Trypanosoma brucei, read-out: GI. (In general: The colour change of resazurin is a common sign of viable cells or microbes.)
Take `Nc1nc2ccc(C(=O)NCc3ccc(C(=O)NCc4ccccc4)cc3)cc2s1`: the inhibition at 10 µM was determined as 53%.

Staying with this series, now noted: trypanosoma brucei, 10 µM.
With `Nc1nc2ccc(OC(F)(F)F)cc2s1` [RILUZOLE], the “growth inhibition (GI)” value is reported as “Non-Toxic”.

The target of another series is Voltage-gated inwardly rectifying potassium channel KCNH2 (Homo sapiens, UniProt Q12809). Put plainly: Displacement of Tracer Red from human ERG by fluorescence polarization assay.
Sequence of Voltage-gated inwardly rectifying potassium channel KCNH2 (Q12809 whole entry): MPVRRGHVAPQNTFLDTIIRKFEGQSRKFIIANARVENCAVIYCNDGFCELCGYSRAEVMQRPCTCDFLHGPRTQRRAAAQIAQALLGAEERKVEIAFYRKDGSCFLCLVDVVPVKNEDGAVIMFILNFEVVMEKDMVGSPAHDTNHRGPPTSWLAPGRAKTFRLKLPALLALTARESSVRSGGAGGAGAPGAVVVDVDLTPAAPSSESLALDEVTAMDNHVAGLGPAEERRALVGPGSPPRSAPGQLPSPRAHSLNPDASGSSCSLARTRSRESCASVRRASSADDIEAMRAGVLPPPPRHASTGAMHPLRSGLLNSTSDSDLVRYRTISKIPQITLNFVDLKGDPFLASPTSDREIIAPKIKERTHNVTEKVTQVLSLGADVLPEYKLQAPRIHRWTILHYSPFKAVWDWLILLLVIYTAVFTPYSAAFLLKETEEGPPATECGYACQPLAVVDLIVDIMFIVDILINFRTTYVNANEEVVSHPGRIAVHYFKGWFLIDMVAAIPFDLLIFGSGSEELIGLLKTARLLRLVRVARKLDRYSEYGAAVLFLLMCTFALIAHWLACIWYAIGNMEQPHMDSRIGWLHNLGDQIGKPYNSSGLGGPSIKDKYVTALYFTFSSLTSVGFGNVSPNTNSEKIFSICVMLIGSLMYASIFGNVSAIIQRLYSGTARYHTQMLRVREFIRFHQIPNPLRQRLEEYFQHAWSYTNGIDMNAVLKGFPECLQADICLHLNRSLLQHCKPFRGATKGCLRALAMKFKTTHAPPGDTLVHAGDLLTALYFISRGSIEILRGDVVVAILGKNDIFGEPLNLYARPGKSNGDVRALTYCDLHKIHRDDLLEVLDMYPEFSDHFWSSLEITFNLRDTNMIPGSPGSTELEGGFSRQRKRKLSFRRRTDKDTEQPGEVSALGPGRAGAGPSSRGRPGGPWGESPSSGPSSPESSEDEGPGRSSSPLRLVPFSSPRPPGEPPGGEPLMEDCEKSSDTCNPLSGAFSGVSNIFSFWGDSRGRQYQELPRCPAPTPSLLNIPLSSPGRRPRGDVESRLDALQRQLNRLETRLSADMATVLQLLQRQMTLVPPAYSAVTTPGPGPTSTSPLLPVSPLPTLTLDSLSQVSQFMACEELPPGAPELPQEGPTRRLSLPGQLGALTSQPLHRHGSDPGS
Details: not given
A general note: In fluorescence polarisation assays a small probe gives low polarisation when free and higher when bound to something large.
Consider `Nc1nc2ccc(C(=O)NCc3ccc(C(=O)NCc4ccccc4)cc3)cc2s1`, for which the IC50 was > 25 µM.

A further series deals with T3, Cytochrome P450 1A2 (Homo sapiens, UniProt P05177).
T3 sequence (P05177 whole entry): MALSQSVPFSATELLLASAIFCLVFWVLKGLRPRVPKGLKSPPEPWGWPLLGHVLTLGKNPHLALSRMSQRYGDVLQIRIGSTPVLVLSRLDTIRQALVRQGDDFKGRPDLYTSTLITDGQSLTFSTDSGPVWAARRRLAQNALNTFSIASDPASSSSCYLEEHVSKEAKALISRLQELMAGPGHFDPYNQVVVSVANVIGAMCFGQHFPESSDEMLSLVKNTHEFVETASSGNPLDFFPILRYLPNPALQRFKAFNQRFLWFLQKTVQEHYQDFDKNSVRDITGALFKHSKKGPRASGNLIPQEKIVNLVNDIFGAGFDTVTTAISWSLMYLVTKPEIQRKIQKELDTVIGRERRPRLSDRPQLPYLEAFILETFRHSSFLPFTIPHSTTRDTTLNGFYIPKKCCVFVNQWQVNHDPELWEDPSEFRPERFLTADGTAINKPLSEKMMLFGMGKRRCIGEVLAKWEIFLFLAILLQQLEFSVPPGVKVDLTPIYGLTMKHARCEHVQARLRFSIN
Put plainly: Inhibition of human CYP1A2 expressed in baculovirus infected insect cells using beetle D-luciferin as substrate preincubated for 30 mins followed by NADPH addition and measured after 30 mins by CYP450-Glo assay.
Details: not given
`Nc1nc2ccc(C(=O)NCc3ccc(C(=O)NCc4ccccc4)cc3)cc2s1`: the IC50 was > 25 µM.

Tested on in another series: not listed separately
The series is described as follows: Cytotoxicity against human A549 cells after 48 hrs by Celltiter-glo assay. Format: cell-based.
Details: not given
For orientation: In ATP-based viability assays light output follows the ATP content of the culture.
For the compound `Nc1nc2ccc(C(=O)NCc3ccc(C(=O)NCc4ccccc4)cc3)cc2s1`, the GI50 at 48 h was > 25 µM.

Compound `Nc1nc2ccc(OC(F)(F)F)cc2s1` [RILUZOLE] displayed a GI50 at 48 h of 10 to 25 µM.

Tested on in a further series: not listed separately
The series is described as follows: Cytotoxicity against human THP1 cells after 72 hrs by MTT assay. The series is classed as cell-based, THP-1. The note with it: read-out: NOAEL.
For `Nc1nc2ccc(C(=O)NCc3ccc(C(=O)NCc4ccccc4)cc3)cc2s1`, the MNTC at 72 h lay within 10 to 25 µM.

For `Nc1nc2ccc(OC(F)(F)F)cc2s1` [RILUZOLE], the MNTC at 72 h is > 25 µM.

Tested on in the next series: not listed separately
The series is described as follows: Cytotoxicity against human U2OS cells assessed as reduction in cell number. The series is classed as cell-based.
Details: not given
In the case of `Nc1nc2ccc(C(=O)NCc3ccc(C(=O)NCc4ccccc4)cc3)cc2s1`, the GI50 was > 25 µM.

For the compound `Nc1nc2ccc(OC(F)(F)F)cc2s1` [RILUZOLE], the GI50 was > 25 µM.

Tested on in another series: not listed separately
The series is described as follows: Mitochondrial toxicity in human 786-O cells measured after 6 hrs by MitoTracker Red chloromethyl-X-rosamine based assay.
Details: not given
Format: cell-based, 786-0.
`Nc1nc2ccc(C(=O)NCc3ccc(C(=O)NCc4ccccc4)cc3)cc2s1`: the IC50 at 6 h is > 25 µM.

For the compound `Nc1nc2ccc(OC(F)(F)F)cc2s1` [RILUZOLE], the IC50 at 6 h is > 25 µM.
